3 compounds from ChEMBL document CHEMBL4000173, “An evaluation of central penetration from a peripherally administered oxytocin receptor selective antagonist in nonhuman primates” (Bioorg Med Chem, 2017) can be followed below.

Structures are written as SMILES.

For orientation: half-life means the time in which the quantity being followed falls by half. A word on the Cmax: it is the maximum level reached in the sampled fluid or tissue. In general, Tmax refers to the time at which the peak concentration occurs. As a reminder, the Ki is a dissociation constant, usually derived from enzyme kinetics or from competition with a known ligand.

Data set [1] in a line: Half life in rhesus monkey plasma at 202 to 7690 ug administered via intranasal nebulization for 8 mins by LC-MS method. It is filed as ADME, cell-free, Macaca mulatta. The conditions noted are these: inhaled or intranasal. A digest of the protocol:
(§1)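 Four male rhesus macaques, 5 years old, 9–13 kg, under Telazol (4–5 mg/kg IM) then IV propofol. Dose in propylene glycol given by face mask from a pediatric nebulizer for 8 min. Lumbar CSF collected by passive drip at 60 and 120 min; blood-tinged CSF excluded. Plasma solid-phase extracted with ethyl acetate. LC-MS/MS in duplicate against an internal standard and a 0.8–10 pg/ml calibration curve. ke = (lnC1 − lnC2)/(t2 − t1), confirmed by semi-log regression; t1/2 = 0.693/ke.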

Data set [2] in a line: Cmax in rhesus monkey plasma at 7690 ug administered via intranasal nebulization for 8 mins by LC-MS method. Type of data set: ADME, cell-free, Macaca mulatta. Set-up: dose 7690 ug, route nasal. The conditions noted are these: inhaled or intranasal. The procedure, abridged: (§2)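 Anesthetised male rhesus macaques (Telazol IM, propofol IV) inhaled drug in propylene glycol (low 120 μg/ml, high 6.15 mg/ml) by pediatric nebuliser and face mask for 8 min; dose was taken from nebuliser residue. Plasma (stored −80 C) was spiked with internal standard and extracted by solid-liquid extraction with ethyl acetate, then dried and redissolved in water/methanol/formic acid 70:30:0.1. It was measured in duplicate by C18 LC-MS/MS against a rhesus-plasma calibration. Recovery was about 86%.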

Data set [3] relates to Rhesus monkey. The data set can be described thus: Activity at OXTR in rhesus monkey assessed as concentration in CSF required to elicit behavioral effects at 6.15, im. Type of data set: functional, Macaca mulatta. The procedure, abridged:
(§3)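 Estimated OXTR-relevant CSF targets for male rhesus macaques. Values come from OT levels before and after aerosolized IN OT (24 IU) reported in earlier work. They assume a 10 ml total CSF volume and scale from the in vitro Ki, which was measured by displacing 2 nM [3H]OT.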

Data set [4] relates to Rhesus monkey. The data set can be described thus: In vivo antagonist activity at OXTR in rhesus monkey assessed as concentration in CSF required to displace endogenous oxytocin at 6.15, im. Type of data set: functional, Macaca mulatta. The procedure, abridged:
as §3

Data set [5] is described as follows: Tmax in rhesus monkey plasma at 202 ug administered via intranasal nebulization for 8 mins by LC-MS method. Type of data set: ADME, cell-free, Macaca mulatta. The conditions noted are these: inhaled or intranasal. A digest of the protocol: as §1
The nature of data set [6]: Cmax in rhesus monkey CSF at 1650 ug, im by LC-MS method. Type of data set: ADME, organism-based, Macaca mulatta, Cerebrospinal fluid. Details: dose 1650 ug, route intramuscular; call rule not given here.
Data set [7] concerns Rhesus monkey. Put plainly: Activity at OXTR in rhesus monkey assessed as concentration in CSF required to elicit behavioral effects at 7.69 mg administered via intranasal nebulization for 8 mins. It is filed as functional, Macaca mulatta. A digest of the protocol:
as §3

The nature of data set [8]: Cmax in rhesus monkey plasma at 6150 ug, im by LC-MS method. Details: dose 6150 ug, route intramuscular. Type of data set: ADME, organism-based, Macaca mulatta. The procedure, abridged: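 Anesthetised male rhesus macaques (n=2; Telazol IM, propofol IV) received 6.15 mg in propylene glycol (6.15 mg/ml) injected into the inner thigh muscle. Plasma was spiked with internal standard and extracted by solid-liquid extraction with ethyl acetate, then redissolved in water/methanol/formic acid 70:30:0.1. It was quantified in duplicate by C18 LC-MS/MS against a rhesus-plasma calibration curve.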

The nature of data set [9]: Tmax in rhesus monkey CSF at 7690 ug administered via intranasal nebulization for 8 mins by LC-MS method. It is filed as ADME, Macaca mulatta, Cerebrospinal fluid. The conditions noted are these: inhaled or intranasal. The procedure, abridged:
as §1

Data set [10] can be described thus: Cmax in rhesus monkey plasma at 202 ug administered via intranasal nebulization for 8 mins by LC-MS method. Type of data set: ADME, cell-free, Macaca mulatta. Details: dose 202 ug, route nasal. The following applies: inhaled or intranasal. The procedure, abridged:
as §2

Data set [11] can be described thus: Cmax in rhesus monkey CSF at 202 ug administered via intranasal nebulization for 8 mins by LC-MS method. It is filed as ADME, Macaca mulatta, Cerebrospinal fluid. Details: dose 202 ug, route nasal. The following applies: inhaled or intranasal. The procedure, abridged:
(§4)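 Four male rhesus macaques (5 yr, 9–13 kg) under IM Telazol, then IV propofol. Drug in propylene glycol (low 120 μg/ml, high 6.15 mg/ml) was aerosolised for 8 min by pediatric nebuliser through a face mask. Dose was taken from the nebuliser residue. Lumbar CSF was collected by passive drip at 60 and 120 min; blood-tinged samples were discarded. CSF was run unprocessed by LC-MS/MS in duplicate against an artificial-CSF calibration (0.8–10 pg/ml) with internal standard.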

Data set [12] is described as follows: Tmax in rhesus monkey plasma at 7690 ug administered via intranasal nebulization for 8 mins by LC-MS method. Type of data set: ADME, cell-free, Macaca mulatta. The conditions noted are these: inhaled or intranasal. The procedure, abridged:
as §1

A short description of data set [13]: Tmax in rhesus monkey CSF at 202 ug administered via intranasal nebulization for 8 mins by LC-MS method. Type of data set: ADME, Macaca mulatta, Cerebrospinal fluid. The following applies: inhaled or intranasal. A digest of the protocol: as §1
Data set [14] in a line: Elimination rate constant in rhesus monkey CSF at 7690 ug administered via intranasal nebulization for 8 mins by LC-MS method. Type of data set: ADME, Macaca mulatta, Cerebrospinal fluid. The following applies: in vivo, inhaled_or_intranasal. A digest of the protocol: as §1
Data set [15] is described as follows: Cmax in rhesus monkey CSF at 7690 ug administered via intranasal nebulization for 8 mins by LC-MS method. Set-up: dose 7690 ug, route nasal. The following applies: inhaled or intranasal. Type of data set: ADME, Macaca mulatta, Cerebrospinal fluid. A digest of the protocol: as §4
Data set [16] can be described thus: Half life in rhesus monkey CSF at 7690 ug administered via intranasal nebulization for 8 mins by LC-MS method. It is filed as ADME, Macaca mulatta, Cerebrospinal fluid. The conditions noted are these: in vivo, inhaled_or_intranasal. The procedure, abridged: as §1
Data set [17] is described as follows: Elimination rate constant in rhesus monkey plasma at 202 to 7690 ug administered via intranasal nebulization for 8 mins by LC-MS method. Type of data set: ADME, cell-free, Macaca mulatta. The conditions noted are these: inhaled or intranasal. A digest of the protocol: as §1
A short description of data set [18]: Tmax in rhesus monkey plasma at 6150 ug, im by LC-MS method. Type of data set: ADME, organism-based, Macaca mulatta. The procedure, abridged:
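Male rhesus macaques (5 yr, 9–13 kg), anaesthetised with Telazol IM then IV propofol drip, given 6.15 mg in propylene glycol (6.15 mg/ml) into inner thigh muscle (n=2). Plasma separated, stored −80 C, extracted by solid-liquid phase with ethyl acetate plus internal standard. LC-MS/MS (C18, water/methanol/formic acid) in duplicate against calibration curve in rhesus plasma; time of maximum plasma concentration taken.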

For data set [19], the system named is Rhesus monkey. The data set can be described thus: In vivo antagonist activity at OXTR in rhesus monkey assessed as concentration in CSF required to displace endogenous oxytocin at 7.69 mg administered via intranasal nebulization for 8 mins. Type of data set: functional, Macaca mulatta. The procedure, abridged:
as §3

Data set [20] can be described thus: Drug uptake in Sprague-Dawley rat muscle at 340 to 390 uCi, im up to 120 mins by PET imaging method. It is filed as ADME, organism-based, Muscle tissue. The conditions noted are these: in vivo, 2 h. The procedure, abridged:
(§5)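 Female Sprague-Dawley rats, 200–330 g, under 4–5% isoflurane in oxygen. [18F]tracer, 340–390 μCi in 100 μl, injected IM just above the knee of the hind leg. PET starting 15 min post injection, 2 h scan, with 7 min Co-57 transmission scan. Time-activity curves of mean nCi/cc, n=3.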

Data set [21] in a line: Drug uptake in Sprague-Dawley rat muscle at 126 to 295 uCi, iv administered as 30 mins bolus infusion after 15 to 90 mins by PET imaging method. It is filed as ADME, organism-based, Muscle tissue. The following applies: in vivo.
The test system of a further data set is Brain. Put plainly: Drug uptake in Sprague-Dawley rat brain at 126 to 295 uCi, iv administered as 30 mins bolus infusion after 15 to 90 mins by PET imaging method. The conditions noted are these: in vivo. It is filed as ADME, organism-based.
Data set [22] can be described thus: Drug uptake in Sprague-Dawley rat skull at 340 to 390 uCi, im up to 120 mins by PET imaging method. The conditions noted are these: in vivo, 2 h. It is filed as ADME, organism-based. A digest of the protocol:
as §5

Data set [23] can be described thus: Drug uptake in Sprague-Dawley rat skull at 126 to 295 uCi, iv administered as 30 mins bolus infusion after 15 to 90 mins by PET imaging method. Type of data set: ADME, organism-based. The conditions noted are these: in vivo.
In a further data set the target is T1, Oxytocin receptor (Homo sapiens, UniProt P30559).
T1 sequence (P30559 whole entry): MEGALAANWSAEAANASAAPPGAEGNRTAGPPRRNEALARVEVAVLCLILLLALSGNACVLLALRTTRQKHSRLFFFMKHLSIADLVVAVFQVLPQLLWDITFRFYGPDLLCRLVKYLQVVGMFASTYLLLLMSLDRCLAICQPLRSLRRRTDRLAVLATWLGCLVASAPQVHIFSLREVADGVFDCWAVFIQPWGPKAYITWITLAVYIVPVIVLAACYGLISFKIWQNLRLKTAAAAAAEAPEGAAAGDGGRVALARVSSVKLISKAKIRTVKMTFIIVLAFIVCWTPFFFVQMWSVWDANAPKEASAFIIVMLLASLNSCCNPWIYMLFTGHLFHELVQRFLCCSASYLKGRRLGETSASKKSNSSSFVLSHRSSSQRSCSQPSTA
The data set can be described thus: Displacement of [3H]Oxytocin from human OXTR expressed in CHO cell membranes after 90 mins by liquid scintillation counting method.

`CS(=O)(=O)N1CCC(Oc2ccc(CC(=O)N3CCC(N4C(=O)CCc5ccccc54)CC3)c(OCCF)c2)CC1`: the half-life in [1] worked out at 29 min. Moreover, the Cmax stood at 156 ng/mL in data set [2]; 0.478 ng/mL in [6]; 740 ng/mL in data set [8]; 1.16 ng/mL in data set [10]; 7.36 pg/mL in data set [11]; 0.0972 ng/mL in [15]. Further, the Activity was determined as 24 pM in the data set on Rhesus monkey [3], 56 pM with Rhesus monkey [4], 24 pM in the data set with Rhesus monkey [7] and 56 pM in the data set with Rhesus monkey [19]. In addition, the Tmax was 5 min in data set [5]; 1 h in [9]; 15 min in data set [12]; 2 h in data set [13]; 1 h in data set [18]. In data set [14], this compound yielded a Kel of 0.007 min⁻¹. In [16], the t1/2 was found to be 96 min. In data set [17], this compound gave a k el at 8 min of 0.0004 s⁻¹.

With `CS(=O)(=O)N1CCC(Oc2ccc(CC(=O)N3CCC(N4C(=O)CCc5ccccc54)CC3)c(OCC[18F])c2)CC1`, the Drug uptake result (in data set [20]; in data set [21]; in the data set on Brain; in data set [22]; in data set [23]) was “Active” in each case.

Consider `Cc1ccccc1N1CCN(S(=O)(=O)CC23CCC(CC2NC(=O)C(N)CCS(C)(=O)=O)C3(C)C)CC1` (stereo not given), for which affinity at Oxytocin receptor was put at a Ki of 17 nM.
